The text below walks through data of ChEMBL document CHEMBL1127604 (J Med Chem, 1994).

The target in experiment [1] is T1, 5-hydroxytryptamine receptor 1D (Rattus norvegicus, UniProt P28565). Kind of experiment: Inhibition of forskolin stimulated adenylate cyclase at 5-hydroxytryptamine 1D receptor. It counts as functional.
Experiment [2] can be described thus: Selectivity value is the ratio between IC50 values of 5-HT1A and 5-HT1D receptors.
Experiment [3] is described as follows: Selectivity value is the ratio between EC50 values of 5-HT1A and 5-HT1D receptors.
Experiment [4] has as its target T1, 5-hydroxytryptamine receptor 1D. In words: Binding affinity was measured against serotonin 5-hydroxytryptamine 1D receptor. Summed up: (§1)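 Radioligand binding at 5-HT1A and 5-HT1D receptors, run by the group's earlier published protocol. Each value is the arithmetic mean of at least three independent determinations.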
The target of experiment [5] is T2, 5-hydroxytryptamine receptor 1A (Rattus norvegicus, UniProt P19327).
T2 sequence (P19327 whole entry): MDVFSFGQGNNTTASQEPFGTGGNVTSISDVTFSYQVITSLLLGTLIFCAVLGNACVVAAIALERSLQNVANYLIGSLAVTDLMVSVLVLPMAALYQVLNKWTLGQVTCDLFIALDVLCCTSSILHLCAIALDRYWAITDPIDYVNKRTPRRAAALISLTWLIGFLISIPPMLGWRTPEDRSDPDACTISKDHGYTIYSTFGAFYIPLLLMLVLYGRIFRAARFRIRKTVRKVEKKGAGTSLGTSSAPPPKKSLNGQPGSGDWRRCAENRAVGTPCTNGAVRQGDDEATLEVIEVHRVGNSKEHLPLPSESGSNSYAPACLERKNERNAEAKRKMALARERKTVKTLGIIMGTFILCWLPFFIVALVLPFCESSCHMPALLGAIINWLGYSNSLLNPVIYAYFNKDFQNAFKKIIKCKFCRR
Kind of experiment: Binding affinity was measured against serotonin 5-hydroxytryptamine 1A receptor. Summed up: as §1

Experiment [6] addresses T2, 5-hydroxytryptamine receptor 1A. In words: Inhibition of forskolin stimulated adenylate cyclase at 5-hydroxytryptamine 1A receptor. The format is functional.

The EC50 is the concentration giving half of the maximal effect. The IC50 is the concentration that gives 50% inhibition. The low end stands for greater potency, the high end for weaker potency.

T1 sequence (P28565 whole entry): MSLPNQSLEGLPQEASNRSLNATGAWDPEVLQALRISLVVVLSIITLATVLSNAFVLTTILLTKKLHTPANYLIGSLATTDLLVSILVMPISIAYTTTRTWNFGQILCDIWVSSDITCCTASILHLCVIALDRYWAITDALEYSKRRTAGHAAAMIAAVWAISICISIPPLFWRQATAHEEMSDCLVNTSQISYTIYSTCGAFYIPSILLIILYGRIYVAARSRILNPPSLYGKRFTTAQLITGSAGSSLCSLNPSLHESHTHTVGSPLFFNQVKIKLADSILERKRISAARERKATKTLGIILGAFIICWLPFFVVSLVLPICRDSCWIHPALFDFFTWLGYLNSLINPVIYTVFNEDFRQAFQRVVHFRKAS

For `CN(C)CCc1c[nH]c2ccc(Nc3ncccc3[N+](=O)[O-])cc12`, the half-maximal effective concentration (EC50) amounted to 2 nM in experiment [1] and 170 nM in experiment [6]. For the same compound, the Selectivity was found to be 7 in experiment [2] and 85 in experiment [3]. The IC50 in experiment [4] was 10 nM; in experiment [5], 73 nM.

On to `CNS(=O)(=O)Cc1ccc2[nH]cc(CCN(C)C)c2c1`, for which, in experiment [5], the IC50 came out at 640 nM. Besides, in experiment [6], the EC50 stood at 1300 nM.

With `O=[N+]([O-])c1cccnc1Nc1ccc2[nH]cc(C[C@H]3CCCN3)c2c1`, the figures for the EC50 in experiment [1] and in experiment [6] were 1.3 nM and 220 nM, respectively. In addition, the Selectivity is 19 in experiment [2] and 170 in experiment [3]. Besides, the figures for the IC50 in experiment [4] and in experiment [5] were 6.2 nM and 120 nM, respectively.

For the compound `CN1CCC[C@@H]1Cc1c[nH]c2ccc(Nc3ncccc3[N+](=O)[O-])cc12`, the figures for the EC50 in experiment [1] and in experiment [6] were 1.3 nM and 47 nM, respectively. The Selectivity in experiment [2] amounted to 11; in experiment [3], 36. In addition, the IC50 in experiment [4] came out at 3.1 nM; in experiment [5], 33 nM.

For the compound `CN1CCC(c2c[nH]c3ccc(Nc4ncccc4[N+](=O)[O-])cc23)C1` (stereo unspecified), the EC50 turned out to be 2 nM in experiment [1] and 885 nM in experiment [6]. Further, the Selectivity in experiment [2] stood at 21; in experiment [3], 440. For the same compound, the IC50 came to 15 nM in experiment [4] and 320 nM in experiment [5].
